Active and inactive are the calls of the source. The rule behind the calls is not given here.
How the values were obtained:
MCF7 = assay: Cytotoxicity against human MCF7 cells assessed as reduction in cell viability incubated for 24 hrs by MTT assay; type: functional, cell-based; settings: MCF7, 24 h
How it was run: (§1)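 MTT viability: cells seeded at 1 × 10^4/well, grown 24 h, then exposed to a concentration range of compound for 24 h. MTT (5 mg/mL stock) added for 3 h, formazan dissolved in DMSO, absorbance read at 540 nm.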

PC-3 = assay: Cytotoxicity against human PC-3 cells assessed as reduction in cell viability incubated for 24 hrs by MTT assay; type: functional, cell-based; settings: PC-3, 24 h; how it was run: as §1
HEK293 = assay: Cytotoxicity against human HEK293 cells assessed as reduction in cell viability incubated for 24 hrs by MTT assay; type: cell-based; settings: HEK293, 24 h; how it was run: as §1
MDA-MB-231 [1] = assay: Induction of cell cycle arrest in human MDA-MB-231 cells assessed as accumulation at G0/G1 phase at 2 uM incubated for 24 hrs by PI staining based flow cytometry analysis (reference value: 23.74 to 46.27 %); type: functional
MDA-MB-231 [2] = assay: Induction of cell cycle arrest in human MDA-MB-231 cells assessed as accumulation at S phase at 2 uM incubated for 24 hrs by PI staining based flow cytometry analysis (reference value: 40.37 to 57.89 %); type: functional
MDA-MB-231 [3] = assay: Induction of cell cycle arrest in human MDA-MB-231 cells assessed as accumulation at G2/M phase at 4 uM incubated for 24 hrs by PI staining based flow cytometry analysis (reference value: 4.35 to 19.56 %); type: functional
MDA-MB-231 [4] = assay: Induction of apoptosis in human MDA-MB-231 cells assessed as early apoptotic cells at 2 uM incubated for 24 hrs by annexin-V-FITC and PI staining based flow cytometry analysis (reference value: 0.28 to 4.68 %); type: functional
How it was run: (§2)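 MDA-MB-231 cells (1 × 10^6) grown 24 h in six-well plates, then treated for 24 h. Cells trypsinized, PBS-washed and stained with Annexin V-FITC/PI in binding buffer for 10 min in the dark at room temperature. Early/late apoptotic fractions quantified by flow cytometry.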

MDA-MB-231 [5] = assay: Induction of apoptosis in human MDA-MB-231 cells assessed as late apoptotic cells at 2 uM incubated for 24 hrs by annexin-V-FITC and PI staining based flow cytometry analysis (reference value: 0.28 to 0.84 %); type: functional
MDA-MB-231 [6] = assay: Induction of apoptosis in human MDA-MB-231 cells assessed as necrotic cells at 2 uM incubated for 24 hrs by annexin-V-FITC and PI staining based flow cytometry analysis (reference value: 0.01 to 0.8 %); type: functional
MDA-MB-231 [7] = assay: Induction of apoptosis in human MDA-MB-231 cells assessed as early apoptotic cells at 4 uM incubated for 24 hrs by annexin-V-FITC and PI staining based flow cytometry analysis (reference value: 0.28 to 4.68 %); type: functional; how it was run: as §2
MDA-MB-231 [8] = assay: Induction of apoptosis in human MDA-MB-231 cells assessed as necrotic cells at 4 uM incubated for 24 hrs by annexin-V-FITC and PI staining based flow cytometry analysis (reference value: 0.01 to 0.8 %); type: functional
MDA-MB-231 [9] = assay: Induction of apoptosis in human MDA-MB-231 cells assessed as late apoptotic cells at 6 uM incubated for 24 hrs by annexin-V-FITC and PI staining based flow cytometry analysis (reference value: 0.28 to 0.84 %); type: functional
MDA-MB-231 [10] = assay: Induction of apoptosis in human MDA-MB-231 cells assessed as necrotic cells at 6 uM incubated for 24 hrs by annexin-V-FITC and PI staining based flow cytometry analysis (reference value: 0.01 to 0.8 %); type: functional
MDA-MB-231 [11] = assay: Induction of apoptosis in human MDA-MB-231 cells incubated for 24 hrs by annexin-V-FITC and PI staining based flow cytometry analysis; type: functional, cell-based; settings: dose 2-6 µM
MDA-MB-231 [12] = assay: Induction of mitochondrial membrane depolarization in human MDA-MB-231 cells at 2 to 6 uM incubated for 24 hrs by JC-1 staining based flow cytometry analysis; type: functional, cell-based; settings: dose 2-6 µM
How it was run: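 Mitochondrial potential measured in MDA-MB-231 cells (1 × 10^6) seeded in six-well plates for 24 h and treated 24 h. Trypsinized cells PBS-washed and stained with 5 µg/ml JC-1 for 30 min in dark at room temperature. Resuspended in PBS and read by flow cytometry as red aggregate versus monomer fluorescence.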

MDA-MB-231 [13] = assay: Induction of ROS production in human MDA-MB-231 cells at 2 to 6 uM incubated for 24 hrs by DCFH-DA staining based flow cytometry analysis; type: functional, cell-based; settings: dose 2-6 µM
How it was run: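 MDA-MB-231 cells (1 × 10^6) seeded in 6-well plates for 24 h, then treated at several concentrations for 24 h. Cells trypsinized, fixed in cold methanol, stained with 30 µg/mL DCFH-DA for 30 min in the dark at room temperature, and analysed by flow cytometry.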

MDA-MB-231 [14] = assay: Induction in caspase-mediated apoptosis in human MDA-MB-231 cells assessed as decrease in cell viability at 2 uM incubated for 24 hrs in presence of Z-VAD-FMK by MTT assay; type: functional, cell-based
How it was run: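 MDA-MB-231 cells pretreated 2 h with 50 µM Z-VAD-FMK, then exposed to 2 µM compound for 24 h. Viability by MTT (3 h), formazan in DMSO, absorbance at 540 nm. Three independent experiments, mean ± S.E.M.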

[15] = target: Estrogen receptor beta (Homo sapiens) (UniProt Q92731); assay: Transactivation of ERbeta (unknown origin) transfected in human MDA-MB-231 cells at 1 uM by dual luciferase receptor assay; type: cell-based
Chain of Estrogen receptor beta (Homo sapiens) (Q92731 whole entry): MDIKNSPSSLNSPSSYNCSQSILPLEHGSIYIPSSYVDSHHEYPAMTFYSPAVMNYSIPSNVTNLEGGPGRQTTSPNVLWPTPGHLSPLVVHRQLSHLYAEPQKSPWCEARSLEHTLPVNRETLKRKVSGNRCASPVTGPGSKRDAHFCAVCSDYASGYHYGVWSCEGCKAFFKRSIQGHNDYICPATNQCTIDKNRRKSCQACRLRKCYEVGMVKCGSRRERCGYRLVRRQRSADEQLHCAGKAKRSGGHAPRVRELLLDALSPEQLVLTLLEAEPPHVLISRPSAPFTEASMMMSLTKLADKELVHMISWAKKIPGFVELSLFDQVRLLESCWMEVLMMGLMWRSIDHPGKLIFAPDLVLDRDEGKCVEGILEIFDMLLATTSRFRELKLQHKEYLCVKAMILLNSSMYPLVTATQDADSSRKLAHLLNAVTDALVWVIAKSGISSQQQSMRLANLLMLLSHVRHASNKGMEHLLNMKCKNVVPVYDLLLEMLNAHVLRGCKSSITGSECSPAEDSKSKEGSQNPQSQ
How it was run: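 MDA-MB-231 cells grown to 80-90% confluency, transfected with 500 ng of ERα (pSG5 mERα) or ERβ (pSG5-hERβ) expression vector plus pRL-SV40 Renilla for normalization, then reseeded. Cells incubated with E2 (100 nM), compound at 1 µM, or tamoxifen at 1 µM. Dual luciferase readout reported as percent normalized RLU, triplicate experiments with three replicates each.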

[16] = Toxicity in BALB/c mouse xenografted with mouse 4T1 cells assessed as survival rate at 10 to 20 mg/kg, po administered for 21 days and measured on day 21; type: organism-based; settings: in vivo, 504 h, dose 10-20 mg/kg, time 21 day
How it was run: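 Orthotopic syngeneic model: 4T1 cells (7 × 10^5) injected into mammary fat pad of six-week-old female Balb/c mice. Once tumours were measurable at one week, mice were randomized into ten groups. Compound was dissolved in ethanol, diluted in PBS, and given by oral gavage at 10 or 20 mg/kg daily for 21 days; vehicle controls. Body weight and tumour size were measured twice weekly.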

[17] = Acute toxicity in Swiss albino mouse assessed as protein level at 5 mg/kg, po administered once and observed for 7 days (reference value: 2.01 +/- 0.11 mg/ml); type: organism-based; settings: in vivo, 168 h, time 7 day
[18] = Acute toxicity in Swiss albino mouse assessed as relative brain weight at 5 to 300 mg/kg, po administered once and observed for 7 days; type: organism-based; settings: in vivo, 168 h, dose 5-300 mg/kg, time 7 day
How it was run: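 Acute oral toxicity per OECD guideline 423; mice 20–25 g, 3 male + 3 female per group, acclimatized 7 days at 22 ± 5 °C, 12 h light/dark. Compound dissolved in minimal DMSO, diluted in 0.7% CMC, single oral dose of 5, 50 or 300 mg/kg; controls given vehicle only. Clinical signs checked hourly on dosing day, then daily. Samples and body weights taken on day 7.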

SMILES: CCN(CC)CCOc1ccc(Cc2c(-c3cc(OC)c(OC)c(OC)c3)n(Cc3ccc(OCCN(CC)CC)cc3)c3ccc(OC)cc23)cc1
- IC50 (MCF7): 6.36 µM
- IC50 (PC-3): 8.31 µM
- IC50 (HEK293): 25.4 µM
- Activity (MDA-MB-231 [1]): 51.72%
- Activity (MDA-MB-231 [2]): 38.21%
- Activity (MDA-MB-231 [3]): 8.09%
- Activity (MDA-MB-231 [4]): 9.52%
- Activity (MDA-MB-231 [5]): 2.94%
- Activity (MDA-MB-231 [6]): 4.3%
- Activity (MDA-MB-231 [7]): 4.19%
- Activity (MDA-MB-231 [8]): 3.29%
- Activity (MDA-MB-231 [9]): 14.25%
- Activity (MDA-MB-231 [10]): 2.09%
- Activity (MDA-MB-231 [11]): Dose-Dependent Effect
- Activity (MDA-MB-231 [12]): Active
- Activity (MDA-MB-231 [13]): Active
- Activity (MDA-MB-231 [14]): Active
- Activity ([15]; filed as activator): Active
- Activity [16]: Non-Toxic

SMILES: COc1ccc2c(c1)c(Cc1ccc(OCCN3CCCCC3)cc1)c(-c1cc(OC)c(OC)c(OC)c1)n2Cc1ccc(OCCN2CCCCC2)cc1
- IC50 (MCF7): 6.48 µM
- IC50 (PC-3): 7.07 µM
- IC50 (HEK293): 30.5 µM
- Activity (MDA-MB-231 [1]): 53.25%
- Activity (MDA-MB-231 [2]): 34.3%
- Activity (MDA-MB-231 [3]): 15.43%
- Activity (MDA-MB-231 [4]): 12.28%
- Activity (MDA-MB-231 [5]): 4.26%
- Activity (MDA-MB-231 [6]): 2.01%
- Activity (MDA-MB-231 [7]): 16.02%
- Activity (MDA-MB-231 [8]): 1.69%
- Activity (MDA-MB-231 [9]): 37.67%
- Activity (MDA-MB-231 [10]): 0.55%
- Activity (MDA-MB-231 [11]): Dose-Dependent Effect
- Activity (MDA-MB-231 [12]): Active
- Activity (MDA-MB-231 [13]): Active
- Activity (MDA-MB-231 [14]): Active
- Activity [15]: inactive
- Activity [16]: Non-Toxic

SMILES: COc1ccc2c(c1)c(Cc1ccc(OCCN(C)C)cc1)c(-c1cc(OC)c(OC)c(OC)c1)n2Cc1ccc(OCCN(C)C)cc1
- IC50 (MCF7): 4.48 µM
- IC50 (PC-3): 5.82 µM
- IC50 (HEK293): 24.5 µM
- Activity (MDA-MB-231 [1]): 60.43%
- Activity (MDA-MB-231 [2]): 38.78%
- Activity (MDA-MB-231 [3]): 0.22%
- Activity (MDA-MB-231 [4]): 11.63%
- Activity (MDA-MB-231 [5]): 5.32%
- Activity (MDA-MB-231 [6]): 2.34%
- Activity (MDA-MB-231 [7]): 18.17%
- Activity (MDA-MB-231 [8]): 3.44%
- Activity (MDA-MB-231 [9]): 15.1%
- Activity (MDA-MB-231 [10]): 9.08%
- Activity (MDA-MB-231 [11]): Dose-Dependent Effect
- Activity (MDA-MB-231 [12]): Active
- Activity (MDA-MB-231 [13]): Active
- Activity (MDA-MB-231 [14]): inactive
- Activity ([15]; filed as activator): Active
- Activity [17]: 1.61 mg/mL
- Activity [18]: Non-Toxic
- Activity [16]: Non-Toxic

SMILES: COc1ccc2c(c1)c(Cc1ccc(OC(C)CN(C)C)cc1)c(-c1cc(OC)c(OC)c(OC)c1)n2Cc1ccc(OC(C)CN(C)C)cc1 (stereo not given)
- IC50 (MCF7): 7.06 µM
- IC50 (PC-3): 6.72 µM
- IC50 (HEK293): 21.8 µM
- Activity (MDA-MB-231 [1]): 46.32%
- Activity (MDA-MB-231 [2]): 40.83%
- Activity (MDA-MB-231 [3]): 9.55%
- Activity (MDA-MB-231 [4]): 17.38%
- Activity (MDA-MB-231 [5]): 3.43%
- Activity (MDA-MB-231 [6]): 3.43%
- Activity (MDA-MB-231 [7]): 28.04%
- Activity (MDA-MB-231 [8]): 3.55%
- Activity (MDA-MB-231 [9]): 26.15%
- Activity (MDA-MB-231 [10]): 7.58%
- Activity (MDA-MB-231 [11]): Dose-Dependent Effect
- Activity (MDA-MB-231 [12]): Active
- Activity (MDA-MB-231 [13]): Active
- Activity (MDA-MB-231 [14]): inactive
- Activity ([15]; filed as activator): Active
- Activity [17]: 1.57 mg/mL
- Activity [18]: Non-Toxic
- Activity [16]: Non-Toxic

— ChEMBL document CHEMBL4811308, “Design, synthesis and broad spectrum antibreast cancer activity of diarylindoles via induction of apoptosis in aggressive breast cancer cells” (Bioorg Med Chem, 2021)
